In ChEMBL document CHEMBL1145041, “Synthesis and structure-activity relationships of cis-tetrahydrophthalazinone/pyridazinone hybrids: a novel series of potent dual PDE3/PDE4 inhibitory agents” (J Med Chem, 2003):

Assays:
Mus musculus [1] = test: Inhibition of arachidonic acid (AA)-induced mouse ear edema after pretreatment with compound (1 h before AA) at a drug concentration of 30 umol/kg po.; type: functional
How it was run: (§1)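 Mice dosed orally at 30 µmol/kg, 1 h before arachidonic acid applied to ear; edema read 1 h after AA (2 h post-dose). Percent inhibition of edema formation calculated versus provoked untreated controls; maximal attainable inhibition in model 80%.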

Phosphodiesterase 3 = Phosphodiesterase 3 (Homo sapiens, UniProt Q14432+Q13370); test: Inhibition of dual cGMP-inhibited phosphodiesterase 3 (PDE3) was determined in homogenates from human platelets.
How it was run: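 Enzyme source: homogenates of human platelets. Values as pIC50 (−log IC50), mean of two independent determinations each run in triplicate.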

Phosphodiesterase 4 = Phosphodiesterase 4 (Homo sapiens, UniProt P27815+Q08499+Q07343+Q08493); test: inhibition of cAMP-specific phosphodiesterase 4 (PDE4) was determined in cytosol from human neutrophils; type: protein assay
How it was run: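 Enzyme source: cytosol of human neutrophils. Values as pIC50 (−log IC50), mean of two independent determinations each run in triplicate.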

Mus musculus [2] = test: In vivo inhibition of arachidonic acid induced mouse ear edema 1 hr after pretreatment with 30 umol/kg peroral dose; type: functional; conditions: po; how it was run: as §1

Row | Structure (SMILES) | Log IC50 (Phosphodiesterase 3) | Log IC50 (Phosphodiesterase 4) | inhibition in vivo at 30 µmol/kg (Mus musculus [1]) [%] | inhibition in vivo at 30 µmol/kg (Mus musculus [2]) [%]
1 | COc1ccc(C2=NN(c3ccc(-c4ccc(O)nn4)cc3)C(=O)C3CC=CCC23)cc1OC (stereo not drawn) | -5.4 | -8.1 | 8 | –
2 | CCOc1ccc(C2=NN(c3ccccc3)C(=O)C3CC=CCC23)cc1OCC (stereo not drawn) | < -5 | -7.7 | – | –
3 | CC1CC(=O)NN=C1c1ccc2c(c1)C(C)(C)C(=O)N2 (stereo not drawn) | -7.9 | – | – | –
4 | CC1(C)C(=O)Nc2ccc(-c3ccc(O)nn3)cc21 | -6.9 | – | – | –
5 | COc1ccc(C2=NN(c3ccccc3)C(=O)C3CC=CCC23)cc1Cl (stereo not drawn) | < -5 | -7.1 | – | –
6 | COc1ccc(C2=NN(c3ccccc3)C(=O)C3CC=CCC23)cc1OC (stereo not drawn) | < -5 | -7.9 | – | 13
7 | COc1ccc(C2=NN(c3ccccc3)C(=O)C3CC=CCC23)cc1OC1CCCC1 (stereo not drawn) | < -5 | -7.8 | – | –
8 | COc1ccc([C@]2(C#N)CC[C@@H](C(=O)O)CC2)cc1OC1CCCC1 [CILOMILAST] | < -5 | – | 33 | –
9 | CC1CC(=O)NN=C1c1ccc(-n2cnc3c2CCCC3)cc1 (stereo not drawn) [TETRAHYDROBENXIMIDAZOLE] | -6.3 | – | – | –
10 | COc1cc(-c2ccc(=O)[nH]n2)ccc1OC(F)F [ZARDAVERINE] | – | – | 22 | –

More lines, main results first:

Row | Log IC50 (Phosphodiesterase 3) | Log IC50 (Phosphodiesterase 4) | Structure (SMILES) | inhibition in vivo at 30 µmol/kg (Mus musculus [1]) [%] | inhibition in vivo at 30 µmol/kg (Mus musculus [2]) [%]
11 | -6.6 | -8.1 | CCOc1ccc(C2=NN(c3ccc(C4=NNC(=O)CC4C)cc3)C(=O)C3CC=CCC23)cc1OCC (stereo not drawn) | 42 | –
12 | -6.7 | -8.6 | CCOc1ccc(C2=NN(CCCCOc3ccc(C4=NNC(=O)CC4C)cc3)C(=O)C3CC=CCC23)cc1OCC (stereo not drawn) | 46 | –
13 | -5.9 | -8.1 | COc1ccc(C2=NN(CC(=O)Nc3ccc(-c4ccc(O)nn4)cc3)C(=O)C3CC=CCC23)cc1OC (stereo not drawn) | 31 | –
14 | -5.8 | -8.4 | COc1ccc(C2=NN(CC(=O)Nc3cccc(C4=NNC(=O)CC4C)c3)C(=O)C3CC=CCC23)cc1OC (stereo not drawn) | – | –
15 | -7.5 | -7.8 | COc1ccc(C2=NN(CCCCOc3ccc(C4=NNC(=O)CC4C)cc3)C(=O)C3CC=CCC23)cc1Cl (stereo not drawn) | 47 | –
16 | -7.1 | -7 | COc1ccc(C2=NN(c3ccc(C4=NNC(=O)CC4C)cc3)C(=O)C3CC=CCC23)cc1Cl (stereo not drawn) | 35 | –
17 | -7.1 | -8.7 | COc1ccc(C2=NN(CCCCOc3ccc(C4=NNC(=O)CC4C)cc3)C(=O)C3CC=CCC23)cc1OC (stereo not drawn) | 32 | –
18 | -6.3 | -7.8 | COc1ccc(C2=NN(c3ccc(C4=NNC(=O)CC4C)cc3)C(=O)C3CC=CCC23)cc1OC1CCCC1 (stereo not drawn) | 18 | –
19 | -6.7 | -8.4 | COc1ccc(C2=NN(c3ccc(C4=NNC(=O)CC4C)cc3)C(=O)C3CC=CCC23)cc1OC (stereo not drawn) | 34 | –
20 | -7 | -8.2 | COc1ccc(C2=NN(CCCCC(=O)Nc3ccc(C4=NNC(=O)CC4C)cc3)C(=O)C3CC=CCC23)cc1OC (stereo not drawn) | 26 | –
21 | -6.1 | -8.2 | COc1ccc(C2=NN(CCCCC(=O)Nc3ccc(-c4ccc(O)nn4)cc3)C(=O)C3CC=CCC23)cc1OC (stereo not drawn) | 27 | –
22 | -6.7 | -8.4 | COc1ccc(C2=NN(CC(=O)Nc3ccc(C4=NNC(=O)CC4C)cc3)C(=O)C3CC=CCC23)cc1OC (stereo not drawn) | 13 | –
